Compound activity deposited in PubChem by several laboratories.
In the library only some 2.9% were active in any assay of this set; here they are far more common.
RanGTP-Imp inh – inhibitors of RanGTP-importin-beta interaction, primary screen, biochemical, FRET, CFP-Ran, YFP-importin-beta, homogeneous | cell-free CFP-Ran/YFP-importin-beta FRET ratio | inhibition, % (no concentration beside the values) | 300,000 tested, 1.1% active;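 active = more than half of the replicate wells show a fall in the fluorescence ratio signal beyond about 16%, limit read from the data, passing the limit was not always enough; inconclusive = exactly half of the replicate wells pass the set limit; inactive = fewer than half of replicates pass the limit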
M18AAP inhibitor – PfM18AAP enzyme inhibition. inhibition, % at 7.35 µM. 290,000 tested, 1.2% active. recombinant PfM18AAP, H-Glu-NHMec fluorogenic cleavage;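 active = inhibition above the campaign mean inhibition over all tested compounds plus 3 SD, cut at about 28% in these data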
Runt-CBFb FRET – inhibitors of human RUNX1 Runt domain binding to CBFb; inhibition, % at 20 µM; 220,000 tested, 0.46% active; Q01196+Q13951; Cerulean-Runt/Venus-CBFb FRET ratio 530/480, 1 h; AID 1496;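 active = inhibition over about 50% at 20 µM in the single-dose screen, limit read from the data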
Target sequence (Q01196 whole entry, looked up, the tested form may be a part): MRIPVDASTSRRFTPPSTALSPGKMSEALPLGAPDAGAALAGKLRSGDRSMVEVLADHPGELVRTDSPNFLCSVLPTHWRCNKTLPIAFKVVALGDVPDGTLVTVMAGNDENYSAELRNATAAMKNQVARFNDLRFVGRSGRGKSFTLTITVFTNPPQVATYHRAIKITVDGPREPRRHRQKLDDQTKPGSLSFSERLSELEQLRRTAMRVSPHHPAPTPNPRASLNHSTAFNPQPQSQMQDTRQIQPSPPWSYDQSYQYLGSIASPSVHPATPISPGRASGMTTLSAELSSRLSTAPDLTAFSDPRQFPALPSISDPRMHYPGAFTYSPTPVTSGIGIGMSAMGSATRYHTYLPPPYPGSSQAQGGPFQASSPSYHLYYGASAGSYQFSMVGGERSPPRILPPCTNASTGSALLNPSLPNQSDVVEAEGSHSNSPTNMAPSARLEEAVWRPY
Target sequence (Q13951 whole entry, looked up, the tested form may be a part): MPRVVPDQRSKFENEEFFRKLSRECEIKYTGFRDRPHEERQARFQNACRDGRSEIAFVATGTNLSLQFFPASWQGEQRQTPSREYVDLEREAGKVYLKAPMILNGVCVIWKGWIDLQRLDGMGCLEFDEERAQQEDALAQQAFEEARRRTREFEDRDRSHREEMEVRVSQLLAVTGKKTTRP
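Buffer or medium: Tris pH 7.5 buffer with BSA. Assay system: Cerulean-labeled Runt domain protein. Amount: each fluorescent fusion protein 100 nM. Read-out basis: loss of energy transfer signal. Incubation: 1 h compound exposure, room temperature. Probe or stimulus: Venus-CBFb binding partner, 100 nM. Detection: FRET, excitation 422 nm, emission at 530 and 480 nm.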
RBBP9 inh – human RBBP9 hydrolase inhibition | O75884 | 220,000 tested, 0.2% active | inhibition, % at 7.94 µM | recombinant RBBP9, FP-Rh probe fluorescence polarization;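 active = inhibition above the campaign mean of all tested compounds plus 3 SD, cut at about 14% in these data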
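Test system: recombinant human RBBP9. Quantity: 2.5 µM RBBP9 dispensing solution, before mixing. Detection: FP readout at 525/598 nm. Reagent: Serine-hydrolase probe FP-Rh, 375 nM pre-mixing. Measure: % inhibition. Control set: DMSO-treated enzyme wells and wells lacking RBBP9. Buffer or medium: Tris-NaCl-Pluronic buffer, pH 8.0. Times: preincubation 30 min plus labeling 45 min at 25 °C.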
Runt-SMMHC FRET – inhibitors of human RUNX1 Runt domain binding to CBFb-SMMHC; inhibition, % at 20 µM; 220,000 tested, 0.74% active; Cerulean-Runt/Venus-CBFb-SMMHC FRET ratio 530/480, 1 h;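 active = mean inhibition across duplicate retests at 20 µM reaching about 50%, limit read from the data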;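 also: inhibitors lower the FRET ratio by blocking Runt binding to CBFb-SMMHC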
Hck-Nef inh – blocks Nef-activated human Hck kinase | inhibition, % at 20 µM | 220,000 tested, 0.68% active | AID 463187 | P08631 | Recombinant Hck-YEEI plus Nef, Z-Lyte FRET kinase assay;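 active = Hck-Nef kinase inhibition above about 50%, limit read from the data; inactive = inhibition below that limit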
Numbers stand for hits; 0 = inactive; ? = inconclusive; - = no result shown.

SMILES | RanGTP-Imp inh | M18AAP inhibitor | Runt-CBFb FRET | RBBP9 inh | Runt-SMMHC FRET | Hck-Nef inh
CC(C)n1c(=NC(=O)c2ccco2)c(C#N)cc2c(=O)n3ccccc3cc21 | 107 | 0 | 0 | 0 | 83 | 0
CNc1nc(-c2ccccc2)[n+](-c2ccc(C)cc2)s1 | 0 | 0 | 0 | 0 | 56 | 0
Cc1ccccc1CN1CCNC(=O)C1CC(=O)NCCN1CCCCC1=O (stereo unspecified) | 0 | 0 | - | - | - | -
C/C(N)=C(/C#N)C(=O)COC(=O)CNC(=O)c1ccc(Cl)cc1Cl | 37 | 0 | 0 | 0 | 0 | 0
Nc1c(S(=O)(=O)c2cccc(Cl)c2)c2nc3ccccc3nc2n1CCN1CCOCC1 | 0 | 0 | 0 | 0 | 0 | 0
CNc1c(-n2cc(C(=O)OC)c(C(=O)OC)c2C(=O)OC)c(=O)n(C)c(=O)n1C | 0 | 0 | - | - | - | -
CC(=O)Oc1cc(OC(C)=O)c2c(C)cc(=O)oc2c1 | ? | 0 | 0 | 0 | 0 | 0
CCN(CC)CCCNc1cc(C(F)(F)F)c(C#N)c2nc3ccccc3n12 | 117 | 0 | - | - | - | -
CC[n+]1c(/C=C/N(C)c2ccccc2)oc2ccc(F)cc21 | 0 | 31 | 0 | 0 | 0 | 0
COc1ccc(OC)c(NC(=S)NCCCN2CCOCC2)c1 | 0 | 0 | 0 | 0 | 0 | 0
CC(C)=NNc1cc([N+](=O)[O-])cc2c1C(=O)N(C)S2=O (stereo unspecified) | 0 | 29.8 | 0 | 0 | 0 | 0
CCOC(=O)Cc1csc(/N=C/c2c(O)n(-c3ccc(C)c(C)c3)c(=O)c3ccccc23)n1 | 0 | 0 | 0 | 0 | 62 | 0
O=C1C=CC(=O)N1c1cccc(-c2ccccc2)c1 | 0 | 0 | 0 | 0 | 73.2 | 0
CCOc1ccccc1OCCCC(=O)Nc1nc2ccccc2[nH]1 | 0 | 0 | 0 | 0 | 0 | 0
COc1cc(C2Nc3ccccc3NC3=C2C(=O)CC(c2ccc(OC)c(OC)c2)C3)ccc1O (stereo unspecified) | 0 | 0 | 0 | 0 | 56 | 0
CC(C)(CNC(=O)c1cccc(F)c1)CNC(=O)c1cccc(F)c1 | 0 | - | - | - | - | -
CCOc1ccc(NS(=O)(=O)c2ccc(NS(=O)(=O)c3ccc(SC)cc3)cc2)cc1 | - | 0 | 0 | 0 | 0 | 0
O=C(COc1ccccc1)N=C1SC2CS(=O)(=O)CC2N1c1ccc(F)cc1 (stereo unspecified) | 0 | 0 | - | - | - | -
COC(=O)Nc1sc2c(c1C(N)=O)CCC(C)C2 (stereo unspecified) | 0 | 48.5 | 0 | 0 | 0 | 0
N#C/C(=C\c1ccc(N2CCOCC2)o1)C(=O)NCC1CCCO1 (stereo unspecified) | 0 | 0 | 0 | 0 | 0 | 0
CCc1cc2c(CN3CCN(CC)CC3)cc(=O)oc2cc1O | 115.5 | 0 | 0 | 0 | 61.3 | 0
NC(=O)[C@@H]1CCCN1Cc1c(C(=O)N2CCN(C3CCCCC3)CC2)nc2ccccn12 | 112 | 0 | - | - | - | -
Cc1cc(OCC(=O)N2CCC(O)CC2)c2c(C)cc(=O)oc2c1 | 0 | 0 | - | - | - | -
Cc1c(C)c2cc(Cl)c(O)c(CN3CCN(C)CC3)c2oc1=O | 0 | 0 | 96 | 0 | 127 | 66
O=C(COC(=O)COc1cccc(C(F)(F)F)c1)NC1CCCC1 | 0 | - | - | - | - | -
SMILES | RanGTP-Imp inh | M18AAP inhibitor | Runt-CBFb FRET | RBBP9 inh | Runt-SMMHC FRET | Hck-Nef inh
NC(=O)NNC(=S)Nc1cccc2ccccc12 | 0 | 50 | 0 | 0 | 0 | 0
COc1ccc(CNC(=O)COc2ccc([N+](=O)[O-])cc2)cc1 | 37.1 | 0 | 0 | 0 | 0 | 0
Cc1cccc(N2CCN(C(=S)c3ccc([N+](=O)[O-])cc3)CC2)c1 | 0 | 30 | 0 | 0 | 0 | 0
CC1CCc2c(sc3nc(C(C)(C)C)nc(N4CCN(C(=O)CCl)CC4)c23)C1 (stereo unspecified) | 0 | 0 | - | - | - | -
Cc1ccc(-n2c(=O)cc(N3CCc4ccccc4C3)[nH]c2=O)cc1 | 40.1 | 0 | 0 | 0 | 0 | 0
Cc1ccccc1-n1c(=O)cc(N2CCN(Cc3ccccc3)CC2)[nH]c1=O | 0 | 0 | 0 | 0 | 0 | 0
Cc1ccc(C(=O)/C=C/NCc2ccc(F)cc2)cc1 | 31 | 0 | 0 | 0 | 0 | 0
CCCOC(=O)C1=C(C)N(C)C(=O)NC1c1cc2c(cc1Br)OCO2 (stereo unspecified) | 0 | 0 | - | - | - | -
CN1CCCN(Cc2ccccc2Br)CC1 | 0 | 0 | - | - | - | -
CCn1cc(C2C(C(=O)Nc3cc(C)ccn3)=C(C)NC3=C2C(=O)CC(C)(C)C3)c(C)n1 (stereo unspecified) | 0 | 0 | 0 | 0 | 69.0 | 0
Cc1ccc2nc(NC(=O)CSc3nc(=O)n(CCN(C)C)c4c3CCCC4)sc2c1 | 0 | - | - | - | - | -
